# From PubChem
# The list is not random: actives were taken first. Their share in the collection is about 3.9%.
# CHRM1 agonist – activates human CHRM1 receptor. activation, % at 3 µM. 360,000 compounds, 0.33% hits. P11229. CHO-K1 hM1, Fluo-8 calcium fluorescence, agonist mode; 0% DMSO, 100% acetylcholine EC100;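 active means activation above the run's mean compound activation plus 3 SD, cut at about 16% in these data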;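 further: peak over basal fluorescence ratio within a 140 s kinetic read after compound addition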
# Target sequence (P11229 whole entry, looked up): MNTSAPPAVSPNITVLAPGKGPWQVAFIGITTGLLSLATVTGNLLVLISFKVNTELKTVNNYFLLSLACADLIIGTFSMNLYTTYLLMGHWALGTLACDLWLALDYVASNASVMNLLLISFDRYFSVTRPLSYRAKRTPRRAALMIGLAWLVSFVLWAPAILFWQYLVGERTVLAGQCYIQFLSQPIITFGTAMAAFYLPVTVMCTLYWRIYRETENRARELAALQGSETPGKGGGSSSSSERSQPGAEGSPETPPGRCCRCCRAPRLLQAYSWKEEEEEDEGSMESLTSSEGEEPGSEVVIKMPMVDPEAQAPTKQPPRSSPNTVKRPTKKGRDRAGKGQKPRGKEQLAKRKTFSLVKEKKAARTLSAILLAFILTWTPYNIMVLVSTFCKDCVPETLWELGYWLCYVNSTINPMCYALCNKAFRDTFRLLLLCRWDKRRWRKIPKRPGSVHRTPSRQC
# CHRM1 antagonist – antagonists of human M1 muscarinic receptor; CHO-K1 hM1, Fluo-8 calcium fluorescence, ACh EC80 antagonist; 360,000 compounds, 1.3% hits; inhibition, % at 3 µM;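 active means percent inhibition above its own plate's cutoff, namely the mean of that plate's compound wells plus 3 SD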;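 further: peak over basal fluorescence ratio during 140 s after agonist addition; 0% = ACh EC80 plus DMSO and 100% = DMSO alone without agonist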
# m5-HT2A agonist – activates the mouse 5-HT2A serotonin receptor; CHO-K1 mHTR2A beta-arrestin complementation, luminescence; percent of 30 µM serotonin response; AID 624169; 360,000 compounds, 0.66% hits; activation, % at 7.6 µM; P35363;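 active means activation above a run cutoff, the mean activation of all tested compounds plus 3 SD, cut at about 14% in these data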;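 further: 0% = plate median of compound wells and 100% = 30 µM serotonin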
# TAAR1 antag – human TAAR1 antagonism | CHO RD-HGA16 TAAR1, Fluo-8 calcium fluorescence, antagonist | inhibition, % at 3 µM | 360,000 compounds, 1.5% hits;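 active means inhibition above a per-plate cutoff, the mean inhibition of test compounds on that plate plus 3 SD, cut at about 49% in these data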;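 further: 0% = DMSO plus EC80 beta-PEA response and 100% = DMSO alone without agonist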
#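 Assay system: CHO-derived RD-HGA16 cells stably expressing human TAAR1 plus Gα16. Timing: 140 s kinetic read after compound, 140 s after agonist. Technique: kinetic Fluo-8 calcium fluorescence measurement. Measure: % inhibition of agonist calcium response.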
# CHRM1 PAM – potentiates human M1 receptor response to acetylcholine. CHO-K1 hM1, Fluo-8 calcium fluorescence, ACh EC20; 0% = ACh EC20, 100% = maximal ACh. activation, % at 3 µM. 360,000 compounds, 0.088% hits; in the data active means activation above about 19%, passing the limit was not always enough
# TAAR1 agonist – agonists of human TAAR1. Q96RJ0. CHO RD-HGA16 TAAR1, Fluo-8 calcium fluorescence; vehicle wells 0%, saturating PEA agonist 100%. activation, % at 3 µM. 360,000 compounds, 0.99% hits;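 active means activation above the mean activation of all test compounds in the run plus 3 SD, cut at about 38% in these data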
#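 System: CHO-derived RD-HGA16 cells with stable Gα16 and human TAAR1 / Times: 17-24 h plating, Fluo-8 75 min 37 °C, 30 min RT / Technique: calcium-sensitive Fluo-8 signal, excitation 470-495, emission 515-575 nm / Measure: % activation relative to PEA EC100 response / Benchmarks: DMSO and PEA EC100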
# Numbers without * were called inactive; . = no result shown.
SMILES,CHRM1 agonist,CHRM1 antagonist,m5-HT2A agonist,TAAR1 antag,CHRM1 PAM,TAAR1 agonist
Cc1cccc(-n2c(O)c(C=NCCN3CCNCC3)c(=O)[nH]c2=S)c1,53*,25,-2,-10,-23,0
O=C1C(Br)C2CCC1C2C(=O)O (configuration not stated),0,-12,2,8,8,2
C[N+]1(C)C2CC(OC(=O)[C@H](CO)c3ccccc3)CC1C1OC12 (some centres not stated),.,.,4,-12,.,0
CCN(CC)c1ccc(CNCCc2ccccc2F)cc1,-8,56*,6,-4,-27,40*
CC[N+]12CCC(CC1)C(=C(c1ccccc1)c1ccccc1)C2,-8,98*,2,-7,-25,3
CCN1CCN(CC(c2ccccc2)c2ccccc2)CC1,-9,100*,-6,-13,-30,1
O=C(O)c1ccc(-[n+]2c(-c3ccccc3)cc(-c3ccccc3)cc2-c2ccccc2)cc1,-6,-7,-6,-8,9,2
Cc1ccc(C(=O)C2CN3CCC2CC3)cc1 (configuration not stated),1,28*,-5,-1,-7,8
CCOC(=O)C1(CCOc2ccccc2)CCN(Cc2ccccc2OC)CC1,-8,10,-15,-5,-13,8
COc1ccc(-n2nnnc2C(CCSC)N2CCC3(CC2)C(=O)NCN3c2ccccc2)cc1 (configuration not stated),4,8,4,51*,-1,14
COc1cc2c(cc1/C=C/[N+](=O)[O-])OCO2,-4,-3,3,-17,7,0
Cc1ccc2c(c1)CC1(CN2C)C(=O)NC(=O)N(CCC2=CCCCC2)C1=O (configuration not stated),-2,10,2,-10,-6,3
COc1cc(C(=O)OC2C[C@H]3CC[C@@H](C2)N3)ccc1O (some centres not stated),-10,95*,1,-7,-27,-1
C#CC[N+]1(C)[C@@H]2CC[C@H]1CC(OC(=O)C(CO)c1ccccc1)C2 (some centres not stated),-9,99*,-5,-14,-31,3
Clc1ccc(C(OCCN2CCCCC2)c2ccccc2)cc1 (configuration not stated),-6,96*,-14,-15,-27,5
Cc1ccccc1C(=O)N1Cc2ccccc2-n2nncc2C1,-3,-3,3,-7,-3,3
O=C1NCN(c2ccccc2)C12CCN(C(CCc1ccccc1)c1nnnn1-c1ccc3c(c1)OCCO3)CC2 (configuration not stated),1,-29,0,-10,0,0
N=Cc1c(O)n(-c2ccc(C34CC5CC(CC(C5)C3)C4)cc2)c(=O)[nH]c1=O,6,-12,1,-4,14,16
CCCC(=O)OCC[N+](C)(C)C,43*,-12,4,-12,-19,5
COc1ccc(OC(=O)N(C)C[C@H]2OCc3cnnn3CCCC(=O)N([C@@H](C)CO)C[C@@H]2C)cc1,.,.,.,-19,.,3
CCCCCn1c(=O)c(C(=O)Nc2ccccc2C)c(O)c2ccccc21,3,-20,5,14,15,3
CS(=O)(=O)c1ccc(C2=C(CNC(=O)c3ccncc3)[C@H]3CC[C@@H](C2)N3CCOc2ccccc2)cc1,-11,29*,5,0,-19,0
COc1ccc(-n2c(/C=C/c3ccc(O)c(O)c3)nc3ccccc3c2=O)cc1,-2,35,1,50*,-19,11
COC1CCCCC1NCCc1ccccc1 (configuration not stated),-7,-3,-1,-22,0,38*
CN1C2CCC1CC(OC(c1ccccc1)c1ccc(Cl)cc1)C2 (configuration not stated),.,.,.,30,.,24
SMILES,CHRM1 agonist,CHRM1 antagonist,m5-HT2A agonist,TAAR1 antag,CHRM1 PAM,TAAR1 agonist
CNC(=O)Oc1cccc(-c2cn3cc(Cl)ccc3n2)c1,-1,9,3,9,27*,3
Cc1ccccc1-n1c(-c2ccc([N+](=O)[O-])cc2)nc2ccccc2c1=O,-10,49*,5,-11,-29,10
O=C(COc1ccc(Cl)cc1)N(c1ccc(Cl)cc1)C1CN2CCC1CC2 (configuration not stated),-4,44*,-7,-3,-21,12
CC(=O)O[C@]1(c2ccccc2)CCN(C)[C@H]2CCCC[C@@H]21,-4,3,0,1,2,10
CC(=O)OC(C)(C)/C=C/C(=O)[C@](C)(O)C1[C@H](O)C[C@@]2(C)C3CC=C4C(C[C@H](O)C(=O)C4(C)C)[C@]3(C)C(=O)C[C@]12C (some centres not stated),1,-7,16*,.,22,.
Cc1cccc(N2C(=O)NC(=O)/C(=C\c3cccn3-c3ccc(Cl)cc3)C2=O)c1,0,-1,-3,37,7,56*
CC(=O)Nc1nnc(CCN(CCc2nnc(NC(C)=O)s2)[N+](=O)[O-])s1,-2,-6,-2,10,3,4
COc1ccc(NP(=O)(Oc2ccccc2OC)Oc2ccccc2OC)cc1,-2,20,4,59*,-17,17
C[C@@H]1CN([C@H](C)CO)C(=O)CCCn2cc(nn2)CO[C@H]1CN(C)C(=O)Oc1cccc2ccccc12,3,-13,3,11,7,0
CCCN(CC#CCO)CCC,2,-23,-3,-11,4,7
O=C1NC(=O)C(CCc2ccncc2)(CCc2ccncc2)C(=O)N1Cc1ccc(F)cc1,-7,7,1,-3,9,10
C[N+]1(C)CCC(OC(=O)C(c2ccccc2)c2ccccc2)CC1,-8,96*,-1,-2,-25,0
C[N+]1(C)C2CC[C@H]1CC(OC(=O)C(CO)c1ccccc1)C2 (some centres not stated),-7,100*,2,-12,-27,1
CCOC(=O)C1(CCc2ccccc2)CCN(Cc2cccc3cnccc23)CC1,-14,48*,-8,-6,-34,15
CC(C)N(CCC(C(N)=O)(c1ccccc1)c1ccccn1)C(C)C (configuration not stated),-7,21,2,-8,-22,2
c1ccc2cc(C3N4CCCN34)ccc2c1 (configuration not stated),-9,-11,-1,-25,7,1
COC(=O)C1=C(c2ccc(OC)c(OC)c2)C[C@@H]2CC[C@H]1N2C(=O)N1CCC(O)CC1,-3,-8,2,7,6,5
